Assay outcomes: PubChem, Johns Hopkins Ion Channel Center
TRPC4 agonist: opens the mouse TRPC4 cation channel; 310,000 compounds, 0.49% hits; HEK293 TRPC4beta/mu-opioid, Fluo4 calcium fluorescence; hits give high values; Q9QUQ5; AID 2237; B-score at 10 µM;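 active = B-score above 5 SD of library B-scores, and initial fluorescence ratio not above library mean plus 5 SD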;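 also: positive B-score marks a calcium rise read as TRPC4 activation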
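Material: HEK293 stable line with TRPC4beta plus mu-opioid receptor; technique: Fluo4 calcium-sensitive dye fluorescence, kinetic, 1 Hz baseline; timing: Fluo4 dye loading 45 min at room temperature, 110 s recording; controls: assay buffer as low control, maximal DAMGO as high control; read-out: integrated baseline-normalised fluorescence ratio, converted to per-well B score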
TRPC6 activator: mouse TRPC6 channel activation. HEK293-TRPC6 membrane potential dye fluorescence; hits give high values. 310,000 compounds, 0.13% hits. Q61143. B-score at 10 µM;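 active = B-score of the integrated fluorescence ratio above library mean plus 3 SD, and starting fluorescence ratio within library mean plus 5 SD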;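 also: higher score means more depolarization so channel activation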
Target sequence (Q61143 whole entry, looked up): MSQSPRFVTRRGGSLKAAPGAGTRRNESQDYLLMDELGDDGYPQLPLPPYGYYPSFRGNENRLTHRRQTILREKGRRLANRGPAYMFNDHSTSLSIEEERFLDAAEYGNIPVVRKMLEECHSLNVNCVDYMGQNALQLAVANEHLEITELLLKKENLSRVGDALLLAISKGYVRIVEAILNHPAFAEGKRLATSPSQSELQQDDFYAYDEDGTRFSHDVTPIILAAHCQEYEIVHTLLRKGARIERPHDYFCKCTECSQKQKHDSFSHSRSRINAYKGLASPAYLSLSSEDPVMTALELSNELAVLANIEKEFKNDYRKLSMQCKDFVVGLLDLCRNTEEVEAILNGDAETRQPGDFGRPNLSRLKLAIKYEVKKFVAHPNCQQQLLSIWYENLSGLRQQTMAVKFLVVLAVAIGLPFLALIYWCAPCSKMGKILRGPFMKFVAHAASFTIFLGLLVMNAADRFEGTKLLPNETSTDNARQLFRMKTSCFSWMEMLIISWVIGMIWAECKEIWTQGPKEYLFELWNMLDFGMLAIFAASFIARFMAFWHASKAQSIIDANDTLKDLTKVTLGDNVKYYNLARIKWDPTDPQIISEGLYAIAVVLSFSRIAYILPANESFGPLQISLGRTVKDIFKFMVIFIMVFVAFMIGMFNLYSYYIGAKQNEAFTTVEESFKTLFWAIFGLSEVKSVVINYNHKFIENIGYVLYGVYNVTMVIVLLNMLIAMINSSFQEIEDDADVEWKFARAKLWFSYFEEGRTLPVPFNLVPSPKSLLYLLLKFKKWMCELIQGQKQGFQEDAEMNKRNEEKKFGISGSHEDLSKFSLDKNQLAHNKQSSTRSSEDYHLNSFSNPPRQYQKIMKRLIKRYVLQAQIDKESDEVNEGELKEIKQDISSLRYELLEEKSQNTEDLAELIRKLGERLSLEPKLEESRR
TRPC6 inhibitor: inhibitors of mouse TRPC6 channel. HEK293-TRPC6, membrane potential dye, ACh-evoked depolarization; hits give low values. B-score at 10 µM. 310,000 compounds, 1.1% hits. AID 2553;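 active = B-score under library mean minus 3 SD, initial fluorescence not abnormally high, positive integrated signal ratio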;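 also: B-score derived from integrated fluorescence ratio over the kinetic read; more negative B-score means stronger inhibition of depolarization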
TRPC4 potent: TRPC4 (mouse) allosteric potentiation. Q9QUQ5. B-score at 10 µM. HEK293 TRPC4beta/mu-opioid, DAMGO EC20, Fluo-4 Ca2+ flux; hits give high values. 310,000 compounds, 0.42% hits;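 active = B-score of calcium response area above 5 SD of library B-scores, with initial fluorescence ratio within 5 SD of library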;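 also: B-score of integrated fluorescence ratio over time as area under calcium response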
TRPC4 block: TRPC4 (mouse) channel inhibition. Q9QUQ5. HEK293 TRPC4beta/mu-opioid, DAMGO-evoked Fluo4 calcium flux; hits give low values. B-score at 10 µM. 300,000 compounds, 0.39% hits. AID 2247;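 active = B-score over 3 SD under the library average, no early fluorescence shift, positive overall ratio signal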
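Signal: kinetic Fluo4 fluorescence imaging of calcium influx. Material: stable TRPC4beta/mu-opioid receptor HEK293 cells. Probe or stimulus: DAMGO in two steps, submaximal then maximal.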
TRPC4 sel inh 2: second selectivity test of TRPC6 inhibitors: effect on mouse TRPC4; shares compounds with TRPC6 inhibitor; HEK293 TRPC4/MOR, membrane potential dye fluorescence; channel activated by saturating DAMGO dose; inhibition, % at 10 µM; 920 compounds, 42% hits;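 active = compounds whose fluorescence signal differed from control wells by over 3 SD, either direction, in both duplicate plates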
TRPC4 spec: selectivity of TRPC6 inhibitors: effect on mouse TRPC4. AID 2777. HEK293 TRPC4/mu-opioid, membrane potential fluorescence. 920 compounds, 61% hits. shares compounds with TRPC6 inhibitor. activity change, negative = inhibition, % at 10 µM;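 active = rise or fall in signal beyond 3 SD of buffer-only wells in both replicate plates, either sign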;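 also: integrated kinetic ratio of fluorescence range over baseline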
HEK293 MPD ctr 2-1: parental HEK293 nonspecific activity of TRPC6 inhibitors, second screen; shares compounds with TRPC6 inhibitor; parental HEK293 membrane potential dye fluorescence; maximal acetylcholine challenge after compound addition; signal change vs control, % at 10 µM; 920 compounds, 31% hits;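 active = membrane potential signal moving either way by over 3 SD of the maximum-effect control, in both duplicate plates, meaning non-specific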
HEK293 MPD ctr-1: counter-screen for TRPC6 inhibitors: effect in parental HEK293 cells | shares compounds with TRPC6 inhibitor | parental HEK293 membrane potential dye fluorescence | membrane potential signal change, % at 10 µM | 920 compounds, 60% hits | AID 2780;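 active = membrane potential signal shifting up or down by more than 3 SD of buffer-only wells, on both duplicate plates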
HEK293 MPD ctr-2: parental HEK293 nonspecific activity of TRPC6 modulators; shares compounds with TRPC6 inhibitor; membrane potential dye fluorescence; membrane potential signal change, % at 10 µM; 2,400 compounds, 51% hits;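 active = membrane potential signal moves up or down beyond 5 SD from buffer-only wells, on both duplicate plates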
HEK293 MPD ctr 2-2: second counter-screen for TRPC6 modulators: effect in parental HEK293 cells. shares compounds with TRPC6 inhibitor. membrane potential dye fluorescence; after compound, maximal acetylcholine stimulation. inhibition, % at 10 µM. 2,400 compounds, 14% hits;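 active = membrane potential signal drops by more than 5 SD from the mean control signal, in both duplicate plates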;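 also: plate controls were acetylcholine ECmax control wells for no effect and buffer only wells for full effect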
TRPC4 ctr mod: mouse TRPC4 off-target activity of TRPC6 modulators; percent change from control (negative = decrease, positive = increase), % at 10 µM; 2,400 compounds, 69% hits; shares compounds with TRPC6 inhibitor; HEK293 TRPC4/mu-opioid, membrane potential fluorescence;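 active = membrane potential signal moved up or down beyond 5 SD of buffer control wells, in both duplicate plates, actives on both sides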;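 also: plate controls were assay buffer wells for no effect and DAMGO maximal-effect wells for full effect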
TRPC4 ctr inh 2: mouse TRPC4 off-target activity of TRPC6 modulators, second screen; AID 488928; inhibition, % at 10 µM; HEK293 TRPC4/mu-opioid, membrane potential dye fluorescence; stimulated with maximal-effect DAMGO; 2,400 compounds, 55% hits; shares compounds with TRPC6 inhibitor;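 active = drop in membrane potential signal beyond 5 SD of the control wells in both duplicate plates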;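 also: TRPC4 counter screen for TRPC6 hits run under conditions tuned for TRPC6 not TRPC4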
TRPC6 inh conf: mouse TRPC6 inhibitor confirmation | inhibition, % at 10 µM | shares compounds with TRPC6 inhibitor | 3,300 compounds, 43% hits | HEK293-TRPC6, membrane potential dye, ACh-evoked depolarization | AID 488960;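 active = fluorescence ratio falls more than 5 SD below the full-stimulation control mean, in both duplicate runs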;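 also: integrated fluorescence ratio of peak minus minimum over baseline after agonist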
TRPC6 act confirm: mouse TRPC6 activator confirmation; shares compounds with TRPC6 inhibitor; HEK293-TRPC6 membrane potential dye fluorescence, FDSS; activation, % at 10 µM; 2,800 compounds, 11% hits; AID 488961;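 active = ratio signal rise beyond 5 SD above unstimulated control wells' mean, seen in both duplicate runs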;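 also: plate controls were buffer EC0 wells for no effect and acetylcholine ECmax response for full effect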
The depositor's hits bear a star; i = inactive; x = no result shown; + = active, no number. In the library only some 2.3% were active in any assay of this set; here they are far more common.

SMILES | TRPC4 agonist | TRPC6 activator | TRPC6 inhibitor | TRPC4 potent | TRPC4 block | HEK293 MPD ctr-2 | HEK293 MPD ctr 2-2 | TRPC4 ctr mod | TRPC4 ctr inh 2 | TRPC6 inh conf | others
CCC(Sc1nc(N)c(NC(=O)c2ccc(Br)o2)c(=O)[nH]1)C(=O)O (stereo not given) | i | i | i | i | i | x | x | x | x | x
COC(=O)c1c(NC(=O)CN2CCN(Cc3ccc4c(c3)OCO4)CC2)sc(C)c1C | i | i | i | i | i | x | x | x | x | x
Nc1nnc(/C=C/c2ccccc2)s1 | i | i | i | i | i | x | x | x | x | x
CN1c2cccc3cccc(c23)N(C)C1(C)C | i | i | i | i | i | x | x | x | x | x
Cc1ccn(CC(=O)NC2CCCN(Cc3ccc(CC(C)C)cc3)C2)n1 (stereo not given) | 145* | i | -5.8* | i | i | 112%* | i | 38%* | i | i
COc1ccc(N2CCN(S(=O)(=O)CCNC(=O)COc3ccccc3C)CC2)cc1 | i | i | -8.5* | i | i | x | x | x | x | i | TRPC4 sel inh 2=i;TRPC4 spec=-8.9%*;HEK293 MPD ctr 2-1=240%*;HEK293 MPD ctr-1=i;TRPC6 act confirm=i
Cc1cc(/C=N/n2c(COc3ccccc3C)nc3ccccc3c2=O)c(O)c([N+](=O)[O-])c1 | i | i | i | i | i | x | x | x | x | x
CCN1CCN(C(=O)c2cc3c(s2)-c2ccccc2S(=O)(=O)C3)CC1 | i | i | i | i | i | x | x | x | x | x
CN1C(=O)CSC1=Nc1ccc(Br)cc1 | i | i | i | i | i | x | x | x | x | x
CC1=NN(c2ccc(C(=O)OC(C)C)cc2)C(=O)/C1=C\C=C\c1ccco1 | i | i | -6.3* | i | i | i | i | i | 45%* | i | TRPC6 act confirm=i
Cn1c(=O)[nH]c(=O)c2c1nc(N1CCCCCC1)n2CCN1CCCCCC1 | i | i | -6.6* | i | i | x | x | x | x | i | TRPC4 sel inh 2=54%*;TRPC4 spec=-11%*;HEK293 MPD ctr 2-1=i;HEK293 MPD ctr-1=-218%*;TRPC6 act confirm=i
CC(C)(C)C1=CC=C(C(C)(C)C)C(=O)C1=O | i | i | i | i | i | x | x | x | x | x
COC(=O)c1ccc(S(=O)(=O)NC(C)(C)C)n1C | i | i | i | i | i | x | x | x | x | x
Cc1ccccc1-n1c([C@@H]2C[C@H]2c2ccccc2)n[nH]c1=S | i | i | i | i | i | x | x | x | x | x
O=C(C[n+]1cc(-c2ccc(Cl)cc2)n2c1CCC2)N1c2ccccc2Sc2ccccc21 | i | i | -6.2* | i | i | i | 58%* | -10%* | i | 73%* | TRPC6 act confirm=i
c1csc(-c2nc3ccccn3c2NC2CCCCC2)c1 | i | i | i | i | i | x | x | x | x | x
Nc1c(C(=O)c2ccccc2)sc2nsc(SCCN3CCCC3)c12 | 86* | 65* | i | i | i | + | i | 272%* | 36%* | i | TRPC6 act confirm=513%*
Nc1c(-c2cccc(Cl)c2)cnn1-c1ccccc1 | i | i | -7.1* | i | i | -124%* | i | -18%* | 76%* | 52%* | TRPC6 act confirm=i
c1ccc(C(c2ccccc2)c2noc(CN3CCN(C4CCCC4)CC3)n2)cc1 | i | i | -5.2* | i | i | 124%* | i | 15%* | i | i
Cc1cc(N=Nc2ccccc2)c(NCC(O)C(O)C(O)CO)cc1C (stereo not given) | i | i | -8.1* | i | i | x | x | x | x | 80%* | TRPC4 sel inh 2=32%*;TRPC4 spec=-30%*;HEK293 MPD ctr 2-1=i;HEK293 MPD ctr-1=-542%*;TRPC6 act confirm=i
CCOC(=O)C1=C(C)NC(C)=C(C(=O)OCC)C1c1cccs1 | i | i | i | i | i | x | x | x | x | x
CCC(C)(C)NC(=O)C(c1ccc(C)o1)N(Cc1cccs1)C(=O)Cn1nnc2ccccc21 (stereo not given) | i | 15* | i | i | i | 342%* | i | 80%* | i | i | TRPC6 act confirm=99%*
CC(C)(CN1CCN(C(c2ccccc2)c2ccccc2)CC1)NS(=O)(=O)c1ccccc1 | i | i | i | i | i | x | x | x | x | x
COc1ccccc1NC(=O)COc1ccc(Br)cc1CNC1CCCC1 | i | i | -7.6* | i | i | x | x | x | x | i | TRPC4 sel inh 2=54%*;TRPC4 spec=14%*;HEK293 MPD ctr 2-1=238%*;HEK293 MPD ctr-1=9.8%*;TRPC6 act confirm=i
COC(=O)c1ccc(NC(=O)CN2C(=O)CC(C)S(=O)(=O)c3ccccc32)cc1 (stereo not given) | i | i | i | i | i | x | x | x | x | x
SMILES | TRPC4 agonist | TRPC6 activator | TRPC6 inhibitor | TRPC4 potent | TRPC4 block | HEK293 MPD ctr-2 | HEK293 MPD ctr 2-2 | TRPC4 ctr mod | TRPC4 ctr inh 2 | TRPC6 inh conf | others
Cc1cc(C)c2c(n1)nn1c(NCCCN(C)C)cc(C)nc21 | i | i | i | i | i | x | x | x | x | x
CC(C)Oc1ccccc1NC(=O)CSc1nccn1C | i | i | i | i | i | x | x | x | x | x
O=C(c1ccc(Cl)c(S(=O)(=O)N2CCOCC2)c1)N(c1ccccn1)C1CCCCC1 | i | i | -6* | i | i | 170%* | i | 30%* | i | i
O=[N+]([O-])c1ccc(Cn2cc(-c3cccc(C(F)(F)F)c3)nn2)cc1 | i | i | i | i | i | x | x | x | x | x
CC(=O)c1ccc(OCCCC(=O)N2CCN(S(=O)(=O)c3ccc(C(C)C)cc3)CC2)cc1 | i | i | -9.2* | i | i | x | x | x | x | i | TRPC4 sel inh 2=i;TRPC4 spec=-0.4%*;HEK293 MPD ctr 2-1=i;HEK293 MPD ctr-1=1.7%*
Cc1ccc(OCC(O)Cn2c(=N)n(Cc3ccccc3)c3ccccc32)cc1 (stereo not given) | i | i | -8.1* | i | i | x | x | x | x | i | TRPC4 sel inh 2=40%*;TRPC4 spec=11%*;HEK293 MPD ctr 2-1=258%*;HEK293 MPD ctr-1=8.5%*;TRPC6 act confirm=i
